In ChEMBL document CHEMBL2346542, “Preliminary biological evaluation and mechanism of action studies of selected 2-arylindoles against glioblastoma” (Bioorg Med Chem, 2013):
Activity calls are given as the source filed them. The calls are words filed in the database; no cut-off is given here.

Experiments:
U-87 MG [1] = experiment: Induction of oxidative stress in human U87MG cells assessed as increase in reactive oxygens species generation at 500 uM after 1 hr by H2DCFDA dye based flow cytometry; type: functional, cell-based; conditions: U-87MG ATCC
Summary of the method: (§1)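 Cells at 20,000/well in six-well plates, attached overnight. Loaded with 25 µM carboxy-H2DCFDA for 30 min at 37 °C in the dark, then given compound at 500 µM for 60 min. Positive control TBHP 100 µM. Washed in HBSS, trypsinized, resuspended in PBS, strained. Flow cytometry at FITC ex/em 488/519 nm. Vehicle ≤0.5% ethanol and DMSO.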

1321-N1 [2] = experiment: Induction of oxidative stress in human 1321N1 cells assessed as increase in reactive oxygens species generation at 500 uM after 1 hr by H2DCFDA dye based flow cytometry; type: functional, cell-based; summary of the method: as §1
[3] = Antiproliferative activity against human U87MG cells assessed as inhibition of cell growth after 48 hrs by MTS assay; type: functional, cell-based, U-87MG ATCC
Summary of the method: (§2)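 1321N1 grown in DMEM with 10% FBS and 2 mM L-glutamine; U87MG in EMEM with 10% FBS, 2 mM L-glutamine, 1 mM pyruvate and 1% NEAA; 37 °C, 5% CO2. Seeded overnight at 3500 (1321N1) or 4000 (U87MG) cells/200 μl, 50–60% confluent. Compound added in quadruplicate for 48 h. MTS reagent added for 60 min, A490 read. IC50 vs vehicle (≤0.5% ethanol or DMSO) by nonlinear regression.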

[4] = Antiproliferative activity against human 1321N1 cells assessed as inhibition of cell growth after 48 hrs by MTS assay; type: functional, cell-based; summary of the method: as §2
[5] = Antiproliferative activity against human U87MG cells assessed as inhibition of cell growth at 400 uM after 48 hrs by MTS assay; type: functional, U-87MG ATCC; conditions: U-87 MG, read-out: GI
[6] = Antiproliferative activity against human U251MG cells assessed as inhibition of cell growth after 72 hrs by MTT assay; type: functional, cell-based; conditions: U-251, 72 h
Summary of the method: (§3)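 Short-term GBM cultures derived from tumour biopsies, and U251MG, kept in Hams F10 with 10% foetal calf serum at 37 °C without CO2. Cells seeded at 10³ per well and grown 48 h. Then dosed at 0.01–1000 µM in quadruplicate, compound renewed every 24 h, followed by 24 h recovery in compound-free medium. MTT (1 mg/mL) added for 4 h, formazan dissolved in DMSO, OD570 read. IC50 from nonlinear regression vs untreated controls.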

[7] = Antiproliferative activity against human IN1760 cells assessed as inhibition of cell growth after 72 hrs by MTT assay; type: functional, cell-based; conditions: IN1760, 72 h; summary of the method: as §3
[8] = Antiproliferative activity against human IN1265 cells assessed as inhibition of cell growth after 72 hrs by MTT assay; type: functional, cell-based; summary of the method: as §3
[9] = Antiproliferative activity against human IN1472 cells assessed as inhibition of cell growth after 72 hrs by MTT assay; type: functional, cell-based; conditions: IN1472, 72 h; summary of the method: as §3
[10] = Antiproliferative activity against human IN859 cells assessed as inhibition of cell growth […] by MTS assay; type: functional, cell-based
U-87 MG [11] = experiment: Induction of autophagy in human U87MG cells assessed as acidic vesicular organelle formation at 500 uM after 1 hr by acridine orange based flow cytometry in presence of 5 mM, MA; type: functional, cell-based; conditions: U-87MG ATCC
Summary of the method: (§4)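 Acridine orange AVO assay as above: compound at 500 µM for 60 min, given together with 3-methyladenine 5 mM dissolved in medium. Then 3 µM acridine orange for 15 min at 37 °C, flow cytometry at ex/em 488/615 nm. Two experiments.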

1321-N1 [12] = experiment: Induction of autophagy in human 1321N1 cells assessed as acidic vesicular organelle formation at 500 uM after 1 hr by acridine orange based flow cytometry in presence of 5 mM, MA; type: functional, cell-based; summary of the method: as §4
U-87 MG [13] = experiment: Induction of autophagy in human U87MG cells assessed as acidic vesicular organelle formation at 500 uM after 1 hr by acridine orange based flow cytometry; type: functional, cell-based; conditions: U-87MG ATCC
Summary of the method: (§5)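 Cells at 20,000/well in six-well plates, attached overnight. Treated with compound at 500 µM for 60 min, then stained with 3 µM acridine orange for 15 min at 37 °C in the dark. Washed in PBS, trypsinized, strained. Red fluorescence read by flow cytometry at ex/em 488/615 nm (PE-Texas Red). Vehicle ≤0.5% ethanol. One of two experiments shown.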

1321-N1 [14] = experiment: Induction of autophagy in human 1321N1 cells assessed as acidic vesicular organelle formation at 500 uM after 1 hr by acridine orange based flow cytometry; type: functional, cell-based; summary of the method: as §5
U-87MG ATCC = experiment: Antiproliferative activity against human U87MG cells assessed as inhibition of cell viability after 48 hrs by MTS assay in presence of 500 uM antioxidant, ascorbic acid; type: functional, cell-based
1321-N1 [15] = experiment: Antiproliferative activity against human 1321N1 cells assessed as inhibition of cell viability after 48 hrs by MTS assay in presence of 500 uM antioxidant, ascorbic acid; type: functional, cell-based
U-87 MG [16] = experiment: Induction of oxidative stress in human U87MG cells assessed as reactive oxygens species generation at 500 uM after 1 hr by H2DCFDA dye based flow cytometry in presence of 500 uM antioxidant, ascorbic acid; type: functional, cell-based; conditions: U-87MG ATCC
Summary of the method: (§6)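 Run as the carboxy-H2DCFDA ROS flow-cytometry assay (25 µM dye for 30 min, then compound at 500 µM for 60 min, read at ex/em 488/519 nm), with ascorbic acid 500 µM added under the same procedure and time point.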

1321-N1 [17] = experiment: Induction of oxidative stress in human 1321N1 cells assessed as reactive oxygens species generation at 500 uM after 1 hr by H2DCFDA dye based flow cytometry in presence of 500 uM antioxidant, ascorbic acid; type: functional, cell-based; summary of the method: as §6
U-87 MG [18] = experiment: Induction of oxidative stress in human U87MG cells assessed as increase in reactive oxygens species generation at 100 uM after 1 hr by H2DCFDA dye based flow cytometry; type: functional, cell-based; conditions: U-87MG ATCC
Summary of the method: (§7)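 1321N1 (DMEM, 10% FBS, 2 mM glutamine) or U87MG (EMEM, 10% FBS, glutamine, pyruvate, NEAA) cells seeded at 20,000/well and attached overnight. Loaded with 25 µM carboxy-H2DCFDA for 30 min at 37 °C in the dark, then treated for 60 min; TBHP 100 µM was the positive control, vehicle ≤0.5% ethanol/DMSO. Washed in HBSS, trypsinised, then flow cytometry at 488/519 nm.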

1321-N1 [19] = experiment: Induction of oxidative stress in human 1321N1 cells assessed as increase in reactive oxygens species generation at 100 uM after 1 hr by H2DCFDA dye based flow cytometry; type: functional, cell-based; summary of the method: as §7

Q: What does the source list for `COc1ccccc1-c1cc2ccccc2[nH]1` [2-(2'-METHOXYPHENYL)-1H-INDOLE]?
A: Activity (U-87 MG [1]): inactive; Activity (1321-N1 [2]): inactive; IC50 ([3]; u-87mg atcc): Not Active; IC50 ([4]; 1321-n1): Not Active

Q: With `OCc1c[nH]c2ccccc12` [INDOLE-3-CARBINOL] as the molecule, how does the IC50 ([3]; Homo sapiens, U-87 MG, 48 h, read-out: IC50) read?
A: Its IC50 is 526 µM.

Q: And the IC50 ([4]; Homo sapiens, 1321-N1, 48 h, read-out: IC50)?
A: The IC50 was 309 µM.

Q: Which Activity (U-87 MG [1]) does the source give for `c1ccc(-c2cc3ccccc3[nH]2)cc1` [2-PHENYL-1H-INDOLE] here?
A: Its Activity is “inactive”.

Q: What about the Activity (1321-N1 [2]) of the same molecule?
A: Its Activity is “inactive”.

Q: What about the inhibition of growth at 400 µM [5] of the same molecule?
A: The inhibition of growth at 400 µM was 7%.

Q: What about the IC50 ([3]; u-87mg atcc) of the same molecule?
A: Its IC50 is “Not Active”.

Q: What about the IC50 ([4]; 1321-n1) of the same molecule?
A: Its IC50 is “Not Active”.

Q: For `Oc1ccccc1-c1cc2ccccc2[nH]1` [2-(2'-HYDROXYPHENYL)-1H-INDOLE], which IC50 [6] is on record?
A: Its IC50 is 92 µM.

Q: And the IC50 [7]?
A: Its IC50 is greater than 1000 µM.

Q: What about the IC50 [8] of the same molecule?
A: Its IC50 is 90 µM.

Q: What about the IC50 [9] of the same molecule?
A: Its IC50 is 48 µM.

Q: What about the IC50 [10] of the same molecule?
A: The IC50 was 400 µM.

Q: And the Activity (U-87 MG [11])?
A: The Activity was “inactive”.

Q: What about the Activity (1321-N1 [12]) of the same molecule?
A: Its Activity is “inactive”.

Q: And the Activity (U-87 MG [13])?
A: Its Activity is “Active”.

Q: And the Activity (1321-N1 [14])?
A: Its Activity is “Active”.

Q: What about the inhibition (U-87MG ATCC) of the same molecule?
A: Its inhibition is “inactive”.

Q: What about the inhibition (1321-N1 [15]) of the same molecule?
A: The inhibition was “inactive”.

Q: And the Activity (U-87 MG [16])?
A: The Activity was “inactive”.

Q: And the Activity (1321-N1 [17])?
A: Its Activity is “inactive”.

Q: And the Activity (U-87 MG [1])?
A: Its Activity is “Active”.

Q: What about the Activity (1321-N1 [2]) of the same molecule?
A: The Activity was “Active”.

Q: For `OCc1c(-c2ccccc2)[nH]c2ccccc12`, which Activity (U-87 MG [1]) is on record?
A: The Activity was “Active”.

Q: And the Activity (1321-N1 [2])?
A: Its Activity is “Active”.

Q: Which results are given for `O=Cc1c(-c2ccccc2)[nH]c2ccccc12` [2-PHENYL-1H-INDOLE-3-CARBALDEHYDE]?
A: IC50 ([3]; u-87mg atcc): Not Active; IC50 ([4]; 1321-n1): Not Active

Q: For `CC(C)(C)OO`, which Activity (U-87 MG [18]) is on record?
A: The Activity was “Active”.

Q: And the Activity (1321-N1 [19])?
A: Its Activity is “Active”.
